The source of these data is ChEMBL document CHEMBL1124347, “Enantioselectivity of muscarinic antagonists. Isomeric 2-cyclohexyl-2-phenyl-5-[(dimethylamino)methyl]-1,3-oxathiolane 3-oxide methiodides” (J Med Chem, 1989).

The target of assay [1] is Muscarinic acetylcholine receptor. Nature of the assay: Dissociation constant estimated by Schild analysis for antimuscarinic activity in guinea pig bladder. The class given is protein assay, Cavia porcellus. An outline of the steps:
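Longitudinal bladder strip (2 mm wide, urethra to apex) in PSS at 37 °C, with isometric recording. Tissue was equilibrated 30 min, and carbachol control curves were run as for ileum. Dose ratios (carbachol ED50 after/before antagonist) were taken at 3–4 antagonist concentrations, each tested 4–8 times. pA2 came from Schild plots with slope fixed at −1.0.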

For assay [2] the target is unchanged. Nature of the assay: Dissociation constant estimated by Schild analysis for antimuscarinic activity for guinea pig ileum. The class given is tissue-based, Cavia porcellus. The method in brief: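 Terminal ileum segments (2 cm, taken about 5 cm from the ileocecal junction) in PSS at 37 °C, with isotonic recording. After 30 min equilibration, carbachol dose–response curves were run at 30-min intervals; the second served as control. Antagonist was applied for 30 min, then the carbachol curve repeated. Dose ratios were taken at 3–4 concentrations, n=4–8 each. pA2 came from Schild analysis, slope constrained to −1.0.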

Assay [3] shares this target. Nature of the assay: Dissociation constant estimated by Schild analysis for antimuscarinic activity in guinea pig heart. Type of assay: protein assay, Cavia porcellus. The method in brief:
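Guinea pig heart preparation with carbachol as agonist and water as solvent for drugs. Dose ratios (carbachol ED50 with/without antagonist) were measured at 3–4 antagonist concentrations, 4–8 replicates each. Parallel untreated tissues monitored sensitivity drift. pA2 was estimated by Schild analysis with slope constrained to −1.0; means ± SE.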

For orientation: pA2 means a measure of antagonist potency on a negative log scale. As for `C[N+](C)(C)C[C@@H]1C[S+]([O-])[C@@](c2ccccc2)(C2CCCCC2)O1.[I-]` (single isomer, unassigned; (+)-7), the figures for the pA2 in assay [1], in assay [2] and in assay [3] were 7.73, 7.84 and 7.69, respectively.

Consider `C[N+](C)(C)C[C@@H]1C[S+]([O-])[C@@](c2ccccc2)(C2CCCCC2)O1.[I-]` (mixture of isomers; form 2), for which the pA2 in assay [1] is 7.53; in assay [2], 7.73; in assay [3], 7.45.

Turning to `C[N+](C)(C)C[C@@H]1C[S@+]([O-])[C@](c2ccccc2)(C2CCCCC2)O1.[I-]` (stereo in doubt; (+\-)-4), the pA2 in assay [1] is on record as 6.96; in assay [2] it was 6.91; in assay [3] it was 6.53.

For `C[N+](C)(C)C[C@@H]1C[S@@+]([O-])[C@](c2ccccc2)(C2CCCCC2)O1.[I-]` (stereo in doubt; (+)-3), the pA2 in assay [1] is reported as 5.94; in assay [2], 6.07; in assay [3], 5.54.

With `C[N+](C)(C)C[C@@H]1C[S@+]([O-])[C@](c2ccccc2)(C2CCCCC2)O1.[I-]` (stereo in doubt; (+)-4), the pA2 is reported as 7.19 in assay [1], 7.19 in assay [2] and 6.8 in assay [3].

Regarding `C[N+](C)(C)C[C@@H]1C[S@@+]([O-])[C@](c2ccccc2)(C2CCCCC2)O1.[I-]` (racemic), the figures for the pA2 in assay [1], in assay [2] and in assay [3] were 5.89, 6.05 and 5.96, respectively.

`C[N+](C)(C)C[C@@H]1C[S+]([O-])[C@@](c2ccccc2)(C2CCCCC2)O1.[I-]` (single isomer, unassigned; (+)-8): the pA2 in assay [1] is on record as 5.56; in assay [2] it was 5.96; in assay [3], 5.44.

Consider `C[N+](C)(C)C[C@@H]1C[S+]([O-])[C@@](c2ccccc2)(C2CCCCC2)O1.[I-]` (single isomer, unassigned; (-)-7), for which the pA2 in assay [1] was 5.49; in assay [2], 5.52; in assay [3], 5.37.

As to `C[N+](C)(C)C[C@@H]1C[S+]([O-])[C@@](c2ccccc2)(C2CCCCC2)O1.[I-]` (mixture of isomers; form 1), the pA2 in assay [1] is 5.83; in assay [2] it was 5.93; in assay [3], 5.93.

Take `C[N+](C)(C)C[C@@H]1C[S@@+]([O-])[C@](c2ccccc2)(C2CCCCC2)O1.[I-]` (stereo in doubt; (-)-3): the pA2 in assay [1] is on record as 5.88; in assay [2], 5.75; in assay [3], 6.24.

As to `C[N+](C)(C)C[C@@H]1C[S@+]([O-])[C@](c2ccccc2)(C2CCCCC2)O1.[I-]` (stereo in doubt; (-)-4), the pA2 in assay [1] is listed as 5.52; in assay [2], 5.55; in assay [3], 5.48.

In the case of `C[N+](C)(C)C[C@@H]1C[S+]([O-])[C@@](c2ccccc2)(C2CCCCC2)O1.[I-]` (single isomer, unassigned; (-)-8), the pA2 is 6.07 in assay [1], 6.17 in assay [2] and 6.01 in assay [3].
